By IC50 is commonly meant the concentration at which inhibition is half-maximal. Lower therefore signals inhibition by little substance. In general, Ki refers to a measure of affinity in units of concentration, obtained from inhibition or displacement. Broadly, the fraction unbound is free concentration divided by total concentration. Low readings indicate extensive binding, high ones weak binding.

The values below come from ChEMBL document CHEMBL1275351, “Novel spirotetracyclic zwitterionic dual H(1)/5-HT(2A) receptor antagonists for the treatment of sleep disorders” (J Med Chem, 2010).

Sequence of Cytochrome P450 2C9 (P11712 whole entry): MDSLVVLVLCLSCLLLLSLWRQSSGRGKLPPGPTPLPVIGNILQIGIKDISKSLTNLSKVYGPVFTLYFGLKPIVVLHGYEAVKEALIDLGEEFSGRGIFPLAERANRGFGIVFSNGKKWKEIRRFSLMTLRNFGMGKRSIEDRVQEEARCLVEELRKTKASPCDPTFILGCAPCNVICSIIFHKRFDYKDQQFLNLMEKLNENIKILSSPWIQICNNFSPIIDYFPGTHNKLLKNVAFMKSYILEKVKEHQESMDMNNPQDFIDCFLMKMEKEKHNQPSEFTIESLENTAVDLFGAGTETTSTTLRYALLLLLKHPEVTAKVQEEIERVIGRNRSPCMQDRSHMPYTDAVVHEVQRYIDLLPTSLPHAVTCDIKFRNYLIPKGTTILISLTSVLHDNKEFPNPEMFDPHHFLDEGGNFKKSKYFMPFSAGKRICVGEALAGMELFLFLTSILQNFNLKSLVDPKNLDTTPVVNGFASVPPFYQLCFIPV
Sequence of Histamine H1 receptor (Rattus norvegicus, UniProt P31390) (P31390 whole entry): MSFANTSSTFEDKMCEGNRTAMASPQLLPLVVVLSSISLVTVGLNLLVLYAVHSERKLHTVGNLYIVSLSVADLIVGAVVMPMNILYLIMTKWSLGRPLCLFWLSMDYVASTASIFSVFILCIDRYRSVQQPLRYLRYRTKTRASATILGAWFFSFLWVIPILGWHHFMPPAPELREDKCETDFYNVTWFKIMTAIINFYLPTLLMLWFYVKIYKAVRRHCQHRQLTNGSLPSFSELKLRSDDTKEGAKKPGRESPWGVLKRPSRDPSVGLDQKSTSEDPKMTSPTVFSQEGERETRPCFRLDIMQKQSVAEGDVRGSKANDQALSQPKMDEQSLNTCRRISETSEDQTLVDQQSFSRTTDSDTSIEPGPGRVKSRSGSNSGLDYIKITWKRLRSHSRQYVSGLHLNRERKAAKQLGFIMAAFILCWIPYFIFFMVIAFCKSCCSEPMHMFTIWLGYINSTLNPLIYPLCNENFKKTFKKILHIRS
Sequence of 5-hydroxytryptamine receptor 2A (P14842 whole entry): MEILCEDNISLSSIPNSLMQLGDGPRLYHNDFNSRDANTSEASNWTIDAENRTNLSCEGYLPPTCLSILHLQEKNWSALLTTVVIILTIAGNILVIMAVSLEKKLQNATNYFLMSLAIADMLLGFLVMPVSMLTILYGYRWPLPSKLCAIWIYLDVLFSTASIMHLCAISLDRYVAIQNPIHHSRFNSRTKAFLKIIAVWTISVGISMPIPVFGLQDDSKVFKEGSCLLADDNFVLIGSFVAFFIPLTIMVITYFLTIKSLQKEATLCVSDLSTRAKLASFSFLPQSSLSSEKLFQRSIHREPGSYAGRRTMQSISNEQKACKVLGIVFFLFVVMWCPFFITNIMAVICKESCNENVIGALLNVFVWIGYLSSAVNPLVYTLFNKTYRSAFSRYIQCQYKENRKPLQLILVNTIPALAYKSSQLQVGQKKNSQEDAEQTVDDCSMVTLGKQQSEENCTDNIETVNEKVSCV

One data set has as its system Rattus norvegicus. Nature of the data set: Hypnotic activity in Sprague-Dawley rat assessed as non-rapid eye movement sleep at 3 mg/kg, po administered during active phase. It is filed as functional. The method in brief:
(§1)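 Male Sprague-Dawley rats (275-300 g) carried implanted telemetric EEG/EMG transmitters and were used 3 weeks after surgery. Oral dosing (2 mL/kg) was given 6 h after lights off (CT18) in a randomized crossover versus vehicle. Recording ran for 5 h in 10 s epochs scored by FFT. n = 8, mean ± SEM; one-way ANOVA with Dunnett's test.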
`O=C(O)C1CN(C2CCC3(Cc4ccccc4Oc4ccccc43)C2)C1` (configuration not stated): the Time was found to be 123.2 min.

Another data set addresses T1, Cytochrome P450 1A2 (Homo sapiens, UniProt P05177).
T1 sequence (P05177 whole entry): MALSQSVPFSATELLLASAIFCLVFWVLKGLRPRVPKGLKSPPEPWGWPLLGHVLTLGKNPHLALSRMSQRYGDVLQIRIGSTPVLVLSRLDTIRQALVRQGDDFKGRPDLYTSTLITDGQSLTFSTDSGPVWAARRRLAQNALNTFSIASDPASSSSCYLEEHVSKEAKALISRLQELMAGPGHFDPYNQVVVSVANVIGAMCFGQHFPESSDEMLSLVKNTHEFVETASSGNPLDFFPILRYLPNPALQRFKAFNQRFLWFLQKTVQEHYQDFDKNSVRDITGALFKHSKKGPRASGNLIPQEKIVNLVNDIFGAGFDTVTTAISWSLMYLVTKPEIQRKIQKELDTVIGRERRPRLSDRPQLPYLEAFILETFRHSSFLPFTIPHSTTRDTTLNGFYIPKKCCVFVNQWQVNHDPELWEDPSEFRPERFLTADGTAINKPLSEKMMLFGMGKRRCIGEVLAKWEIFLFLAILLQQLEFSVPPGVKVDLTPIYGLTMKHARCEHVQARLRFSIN
Nature of the data set: Inhibition of human CYP1A2 transfected in bactosome expression system by spectrofluorimetry. In kind it is ADME. A digest of the protocol: (§2)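 Recombinant human CYP Bactosomes (0.1 mg/mL) in 50 mM phosphate buffer, pH 7.4. Compound at 0.1-10 μM was preincubated with fluorogenic substrate for 10 min at 37 °C, and the reaction was started with an NADPH regenerating system. Metabolite fluorescence was followed for 10 min. Substrates: 1A2 ethoxyresorufin 0.5 μM; 2C9 FCA 50 μM; 2C19 BMC 10 μM; 2D6 MMC 10 μM; 3A4 DEF 1 μM or 7-BQ 25 μM. Run in triplicate.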
The compound `O=C(O)C1CN(C2CCC3(Cc4ccccc4Oc4ccccc43)C2)C1` (configuration not stated) yielded an IC50 of more than 10 µM.

A further data set deals with Cytochrome P450 2C19 (Homo sapiens, UniProt P33261). Nature of the data set: Inhibition of human CYP2C19 transfected in bactosome expression system by spectrofluorimetry. In kind it is ADME. The method in brief: as §2
Sequence of Cytochrome P450 2C19 (P33261 whole entry): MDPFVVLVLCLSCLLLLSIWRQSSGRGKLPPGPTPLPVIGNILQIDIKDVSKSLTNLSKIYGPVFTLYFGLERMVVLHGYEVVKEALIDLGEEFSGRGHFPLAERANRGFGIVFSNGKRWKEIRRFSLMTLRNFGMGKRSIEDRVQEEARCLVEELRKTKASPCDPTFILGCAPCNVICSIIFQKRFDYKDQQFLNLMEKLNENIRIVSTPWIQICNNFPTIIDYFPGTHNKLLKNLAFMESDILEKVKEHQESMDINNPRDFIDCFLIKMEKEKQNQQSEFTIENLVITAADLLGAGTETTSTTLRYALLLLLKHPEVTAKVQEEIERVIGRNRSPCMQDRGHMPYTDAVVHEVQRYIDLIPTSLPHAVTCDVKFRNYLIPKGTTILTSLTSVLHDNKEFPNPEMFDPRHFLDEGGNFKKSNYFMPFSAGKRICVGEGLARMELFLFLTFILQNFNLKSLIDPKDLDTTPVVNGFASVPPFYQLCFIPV
`O=C(O)C1CN(C2CCC3(Cc4ccccc4Oc4ccccc43)C2)C1` (configuration not stated) came in with an IC50 of more than 10 µM.

The next data set has as its target Cytochrome P450 2C9 (Homo sapiens, UniProt P11712). Nature of the data set: Inhibition of human CYP2C9 transfected in bactosome expression system by spectrofluorimetry. It is filed as ADME. A digest of the protocol: as §2
Regarding `O=C(O)C1CN(C2CCC3(Cc4ccccc4Oc4ccccc43)C2)C1` (configuration not stated), the IC50 was more than 10 µM.

The test system of a further data set is Rattus norvegicus. The experiment in a line: Hypnotic activity in Sprague-Dawley rat assessed as rapid eye movement sleep at 10 mg/kg, po administered during active phase. It is filed as functional. A digest of the protocol:
as §1
On to `O=C(O)C1CN(C2CCC3(Cc4ccccc4Oc4ccccc43)C2)C1` (configuration not stated), for which the Time was 16.2 min.

In a further data set the test system is Rattus norvegicus. Nature of the data set: Hypnotic activity in Sprague-Dawley rat assessed as rapid eye movement sleep at 1 mg/kg, po administered during active phase. It is filed as functional. A digest of the protocol:
as §1
As to `O=C(O)C1CN(C2CCC3(Cc4ccccc4Oc4ccccc43)C2)C1` (configuration not stated), the Time worked out at 13.3 min.

The target in the next data set is Histamine H1 receptor (Homo sapiens, UniProt P35367). The experiment in a line: Antagonist activity against human histamine H1 receptor expressed in CHO cells by FLIPR assay. In kind it is functional, cell-based.
Sequence of Histamine H1 receptor (Homo sapiens, UniProt P35367) (P35367 whole entry): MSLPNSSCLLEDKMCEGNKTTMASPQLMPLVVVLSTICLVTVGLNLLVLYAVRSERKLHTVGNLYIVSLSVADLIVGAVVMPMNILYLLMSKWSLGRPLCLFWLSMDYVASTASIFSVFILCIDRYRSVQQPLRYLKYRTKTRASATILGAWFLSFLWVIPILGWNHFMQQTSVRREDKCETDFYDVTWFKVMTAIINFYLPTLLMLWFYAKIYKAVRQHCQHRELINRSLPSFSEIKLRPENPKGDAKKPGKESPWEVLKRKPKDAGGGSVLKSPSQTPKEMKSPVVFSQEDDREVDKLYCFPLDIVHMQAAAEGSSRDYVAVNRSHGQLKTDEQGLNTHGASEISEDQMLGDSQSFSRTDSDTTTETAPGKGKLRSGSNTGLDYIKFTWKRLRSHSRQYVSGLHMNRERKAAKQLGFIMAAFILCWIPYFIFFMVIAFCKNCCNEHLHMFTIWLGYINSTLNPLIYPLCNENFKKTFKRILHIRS
The compound `O=C(O)C1CN(C2CCC3(Cc4ccccc4Oc4ccccc43)C2)C1` (configuration not stated) had a Ki of 50.1 nM.

The subject of another data set is Rattus norvegicus. Nature of the data set: Hypnotic activity in Sprague-Dawley rat assessed as non-rapid eye movement latency period at 3 mg/kg, po administered during active phase. In kind it is functional. The method in brief:
as §1
For the compound `O=C(O)C1CN(C2CCC3(Cc4ccccc4Oc4ccccc43)C2)C1` (configuration not stated), the Time is 37.9 min.

In the next data set the test system is Rattus norvegicus. Nature of the data set: Hypnotic activity in Sprague-Dawley rat assessed as rapid eye movement latency period at 10 mg/kg, po administered during active phase. It is filed as functional. The method in brief: as §1
With `O=C(O)C1CN(C2CCC3(Cc4ccccc4Oc4ccccc43)C2)C1` (configuration not stated), the Time is recorded as 63.4 min.

A further data set relates to Rattus norvegicus. The experiment in a line: Hypnotic activity in Sprague-Dawley rat assessed as total sleep time at 10 mg/kg, po administered during active phase. It is filed as functional. The method in brief: as §1
Consider `O=C(O)C1CN(C2CCC3(Cc4ccccc4Oc4ccccc43)C2)C1` (configuration not stated), for which the Time was 155.7 min.

The subject of the next data set is Rattus norvegicus. The experiment in a line: Hypnotic activity in Sprague-Dawley rat assessed as total sleep time at 3 mg/kg, po administered during active phase. It is filed as functional. A digest of the protocol: as §1
Turning to `O=C(O)C1CN(C2CCC3(Cc4ccccc4Oc4ccccc43)C2)C1` (configuration not stated), the Time is listed as 138.3 min.

System in a further data set: not listed separately
The experiment in a line: Fraction unbound in rat brain. In kind it is ADME, tissue-based.
With `O=C(O)C1CN(C2CCC3(Cc4ccccc4Oc4ccccc43)C2)C1` (configuration not stated), the fraction unbound came to 0.04.

The next data set concerns Rattus norvegicus. The experiment in a line: Hypnotic activity in Sprague-Dawley rat assessed as non-rapid eye movement latency period at 10 mg/kg, po administered during active phase. It is filed as functional. A digest of the protocol: as §1
For `O=C(O)C1CN(C2CCC3(Cc4ccccc4Oc4ccccc43)C2)C1` (configuration not stated), the Time is on record as 31.5 min.

For a further data set, the target named is Cytochrome P450 3A4 (Homo sapiens, UniProt P08684). Nature of the data set: Inhibition of human CYP3A4 transfected in bactosome expression system by spectrofluorimetry. It is filed as ADME. A digest of the protocol: as §2
Sequence of Cytochrome P450 3A4 (P08684 whole entry): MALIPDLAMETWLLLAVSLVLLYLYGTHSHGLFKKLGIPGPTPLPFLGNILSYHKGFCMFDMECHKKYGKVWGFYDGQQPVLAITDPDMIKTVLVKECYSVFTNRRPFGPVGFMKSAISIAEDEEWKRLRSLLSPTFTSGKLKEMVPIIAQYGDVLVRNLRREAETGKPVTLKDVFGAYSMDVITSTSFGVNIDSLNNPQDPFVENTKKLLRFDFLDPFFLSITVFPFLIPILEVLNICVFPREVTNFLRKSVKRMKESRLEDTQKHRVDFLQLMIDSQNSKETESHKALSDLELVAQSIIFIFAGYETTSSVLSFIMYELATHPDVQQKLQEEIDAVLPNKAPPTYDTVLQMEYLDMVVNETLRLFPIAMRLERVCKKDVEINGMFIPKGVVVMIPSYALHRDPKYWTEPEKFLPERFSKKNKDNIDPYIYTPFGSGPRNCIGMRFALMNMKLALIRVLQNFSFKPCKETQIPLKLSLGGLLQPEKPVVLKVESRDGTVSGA
Consider `O=C(O)C1CN(C2CCC3(Cc4ccccc4Oc4ccccc43)C2)C1` (configuration not stated), for which the IC50 is more than 10 µM.

Another data set deals with T2, 5-hydroxytryptamine receptor 2C (Homo sapiens, UniProt P28335).
T2 sequence (P28335 whole entry): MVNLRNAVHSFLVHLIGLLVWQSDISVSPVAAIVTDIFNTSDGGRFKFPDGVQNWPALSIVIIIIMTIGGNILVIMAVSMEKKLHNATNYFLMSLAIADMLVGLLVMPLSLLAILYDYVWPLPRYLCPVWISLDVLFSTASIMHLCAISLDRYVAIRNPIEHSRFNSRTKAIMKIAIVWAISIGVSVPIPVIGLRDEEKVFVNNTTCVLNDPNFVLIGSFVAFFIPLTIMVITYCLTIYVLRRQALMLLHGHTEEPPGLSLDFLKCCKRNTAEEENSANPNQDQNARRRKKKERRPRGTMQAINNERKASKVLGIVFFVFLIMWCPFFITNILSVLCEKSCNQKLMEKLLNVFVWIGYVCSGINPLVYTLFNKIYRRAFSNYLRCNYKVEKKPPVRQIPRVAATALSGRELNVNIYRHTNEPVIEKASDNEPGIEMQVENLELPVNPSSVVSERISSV
The experiment in a line: Antagonist activity at human 5HT2C receptor expressed in human SH-SY5Y cells by FLIPR assay. It is filed as functional, cell-based.
For the compound `O=C(O)C1CN(C2CCC3(Cc4ccccc4Oc4ccccc43)C2)C1` (configuration not stated), the affinity corresponds to a Ki of 31.6 nM.

A further data set addresses Histamine H1 receptor (Rattus norvegicus, UniProt P31390). The experiment in a line: Displacement of [3H]pyrilamine from histamine H1 receptor in Sprague-Dawley rat cortical membrane by liquid scintillation counting. The method in brief: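 Cerebral cortex membranes from male Sprague-Dawley rats (200-250 g), 150 μg/well. Incubated with 0.6 nM [3H]pyrilamine in 50 mM HEPES, pH 7.4, for 2 h at room temperature. Filtered on PEI-soaked GF/B and counted by scintillation. Nonspecific binding with 10 μM cetirizine. Ki by Cheng-Prusoff; mean of two experiments in duplicate.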
(In a radioligand displacement assay an active substance lowers the binding of a labelled ligand.)
The compound `O=C(O)C1CN(C2CCC3(Cc4ccccc4Oc4ccccc43)C2)C1` (configuration not stated) showed a Ki of 14.1 nM.

The next data set deals with 5-hydroxytryptamine receptor 2A (Rattus norvegicus, UniProt P14842). The experiment in a line: Displacement of [3H]ketanserin from 5HT2A receptor in Sprague-Dawley rat cortical membrane by liquid scintillation counting. The method in brief:
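Cerebral cortex membranes from male Sprague-Dawley rats (200-250 g), 50 μg/well. Incubated with 1 nM [3H]ketanserin in 50 mM Tris-HCl, 10 mM MgCl2, pH 7.4, for 1 h at 37 °C with shaking. Filtered on PEI-soaked GF/B and counted by scintillation. Nonspecific binding with 10 μM mianserin. Ki by Cheng-Prusoff; mean of two experiments in duplicate.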
In turn, `O=C(O)C1CN(C2CCC3(Cc4ccccc4Oc4ccccc43)C2)C1` (configuration not stated) had a Ki of 33.9 nM.

The target of the next data set is 5-hydroxytryptamine receptor 2B (Homo sapiens, UniProt P41595). Nature of the data set: Antagonist activity at human 5HT2B receptor expressed in human SH-SY5Y cells by FLIPR assay.
Sequence of 5-hydroxytryptamine receptor 2B (P41595 whole entry): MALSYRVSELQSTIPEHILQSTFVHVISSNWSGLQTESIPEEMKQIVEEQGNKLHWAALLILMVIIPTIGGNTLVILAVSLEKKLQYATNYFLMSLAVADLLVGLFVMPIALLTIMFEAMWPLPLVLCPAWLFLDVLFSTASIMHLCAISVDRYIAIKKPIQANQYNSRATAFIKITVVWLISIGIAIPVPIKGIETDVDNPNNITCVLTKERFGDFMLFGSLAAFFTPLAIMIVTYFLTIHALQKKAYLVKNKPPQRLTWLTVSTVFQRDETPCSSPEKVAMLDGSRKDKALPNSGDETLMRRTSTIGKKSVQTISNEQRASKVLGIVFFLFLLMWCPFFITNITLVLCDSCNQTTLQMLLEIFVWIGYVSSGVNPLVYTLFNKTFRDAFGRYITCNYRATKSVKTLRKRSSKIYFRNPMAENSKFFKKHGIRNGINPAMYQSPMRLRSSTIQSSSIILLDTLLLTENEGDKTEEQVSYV
With `O=C(O)C1CN(C2CCC3(Cc4ccccc4Oc4ccccc43)C2)C1` (configuration not stated), the affinity, expressed as Ki, was 794 nM.

In the next data set the test system is Rattus norvegicus. Nature of the data set: Hypnotic activity in Sprague-Dawley rat assessed as total sleep time at 1 mg/kg, po administered during active phase. It is filed as functional. The method in brief: as §1
For the compound `O=C(O)C1CN(C2CCC3(Cc4ccccc4Oc4ccccc43)C2)C1` (configuration not stated), the Time turned out to be 120.7 min.

The target in the next data set is Cytochrome P450 2D6 (Homo sapiens, UniProt P10635). Nature of the data set: Inhibition of human CYP2D6 transfected in bactosome expression system by spectrofluorimetry. In kind it is ADME. The method in brief: as §2
Sequence of Cytochrome P450 2D6 (P10635 whole entry): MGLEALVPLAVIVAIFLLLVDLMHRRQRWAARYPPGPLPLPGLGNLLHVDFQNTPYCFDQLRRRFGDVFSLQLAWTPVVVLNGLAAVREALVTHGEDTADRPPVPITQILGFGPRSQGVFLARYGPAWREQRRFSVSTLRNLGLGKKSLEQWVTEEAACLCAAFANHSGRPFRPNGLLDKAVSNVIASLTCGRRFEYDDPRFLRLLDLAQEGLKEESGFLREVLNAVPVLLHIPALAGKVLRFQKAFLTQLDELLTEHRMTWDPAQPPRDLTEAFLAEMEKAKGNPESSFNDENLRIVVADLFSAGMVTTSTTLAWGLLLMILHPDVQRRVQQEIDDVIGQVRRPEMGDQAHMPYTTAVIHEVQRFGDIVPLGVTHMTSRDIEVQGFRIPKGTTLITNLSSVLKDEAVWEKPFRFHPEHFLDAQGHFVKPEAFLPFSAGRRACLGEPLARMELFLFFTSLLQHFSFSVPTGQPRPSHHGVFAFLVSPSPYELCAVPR
The compound `O=C(O)C1CN(C2CCC3(Cc4ccccc4Oc4ccccc43)C2)C1` (configuration not stated) gave an IC50 of more than 10 µM.

The subject of another data set is Rattus norvegicus. The experiment in a line: Hypnotic activity in Sprague-Dawley rat assessed as rapid eye movement sleep at 3 mg/kg, po administered during active phase. It is filed as functional. A digest of the protocol: as §1
As to `O=C(O)C1CN(C2CCC3(Cc4ccccc4Oc4ccccc43)C2)C1` (configuration not stated), the Time was determined as 15.1 min.

The subject of the next data set is Rattus norvegicus. The experiment in a line: Hypnotic activity in Sprague-Dawley rat assessed as rapid eye movement latency period at 1 mg/kg, po administered during active phase. In kind it is functional. A digest of the protocol:
as §1
Regarding `O=C(O)C1CN(C2CCC3(Cc4ccccc4Oc4ccccc43)C2)C1` (configuration not stated), the Time worked out at 67 min.
